# Data reported in ChEMBL document CHEMBL3421563, “Potent Irreversible Inhibitors of LasR Quorum Sensing in Pseudomonas aeruginosa” (ACS Med Chem Lett, 2015).
# Calls of active or inactive are those of the source. No cut-off for these calls is given here.
# Columns and labels:
# [1] = Antagonist activity at Pseudomonas aeruginosa LasR expressed in Escherichia coli BL21 DE3 after 4 to 6 hrs by GFP reporter gene assay
# In short: (§1)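 GFP-based LasR antagonist bioassay. IC50 is the mean of triplicate runs, range as 95% confidence interval. Percent inhibition of GFP is measured at 100 μM relative to Br-HSL positive control, which is set at 100% inhibition.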
# [2] = biological target: T1, Transcriptional activator protein LasR (Pseudomonas aeruginosa (strain ATCC 15692 / PAO1 / 1C / PRS 101 / LMG12228)) (UniProt P25084); assay: Antagonist activity at Pseudomonas aeruginosa LasR expressed in Escherichia coli BL21 DE3 at 100 uM after 4 to 6 hrs by GFP reporter gene assay relative to Br-HSL; in short: as §1
# T1 sequence (whole entry): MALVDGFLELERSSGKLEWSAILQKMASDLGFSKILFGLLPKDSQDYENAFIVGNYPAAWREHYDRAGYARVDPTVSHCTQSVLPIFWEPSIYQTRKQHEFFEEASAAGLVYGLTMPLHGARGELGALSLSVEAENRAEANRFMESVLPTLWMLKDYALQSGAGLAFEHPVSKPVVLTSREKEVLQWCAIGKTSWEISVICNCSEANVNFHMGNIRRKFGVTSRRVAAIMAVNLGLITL
# [3] = system: Pseudomonas aeruginosa; assay: Effect on growth of Pseudomonas aeruginosa up to 200 uM; type: organism-based; conditions: in vivo
# In short: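 Bacterial growth is monitored by OD600 at concentrations up to 200 μM.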
# [4] = biological target: T1, Transcriptional activator protein LasR (Pseudomonas aeruginosa (strain ATCC 15692 / PAO1 / 1C / PRS 101 / LMG12228)); assay: Irreversible antagonist activity at Pseudomonas aeruginosa LasR expressed in Escherichia coli BL21 DE3 at 10 to 50 uM after 4 to 6 hrs by GFP reporter gene assay in presence of LasR agonist 3-oxo-C12HSL
# In short: (§2)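 Competition format of the GFP LasR bioassay: antagonist held at a fixed concentration while a dose-response curve of native agonist 3-oxo-C12 HSL is run; the maximal activation and the curve are compared.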
# [5] = biological target: T2, Transcriptional activator protein LasR (Pseudomonas aeruginosa (strain ATCC 15692 / PAO1 / 1C / PRS 101 / LMG12228), UniProt P25084); assay: Agonist activity at Pseudomonas aeruginosa LasR expressed in Escherichia coli BL21 DE3 after 4 to 6 hrs by GFP reporter gene assay
# T2 sequence (P25084 whole entry): T1 sequence (whole entry)
# [6] = biological target: T2, Transcriptional activator protein LasR; assay: Agonist activity at Pseudomonas aeruginosa LasR
# [7] = biological target: T1, Transcriptional activator protein LasR (Pseudomonas aeruginosa (strain ATCC 15692 / PAO1 / 1C / PRS 101 / LMG12228)); assay: Antagonist activity at LasR in Pseudomonas aeruginosa PAO1 assessed as decrease in pyocyanin level in cell-free supernatants after 12 hrs
# In short: (§3)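 Cell-free supernatants from PAO1 or PA14 cultures. Pyocyanin is read directly as absorbance at 695 nm, in triplicate. Cell density is read at A600 in parallel.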
# [8] = biological target: T1, Transcriptional activator protein LasR (Pseudomonas aeruginosa (strain ATCC 15692 / PAO1 / 1C / PRS 101 / LMG12228)); assay: Irreversible antagonist activity at Pseudomonas aeruginosa LasR expressed in Escherichia coli BL21 DE3 at 10 to 100 uM after 4 to 6 hrs by GFP reporter gene assay in presence of LasR agonist 3-oxo-C12HSL; in short: as §2
# [9] = biological target: T1, Transcriptional activator protein LasR (Pseudomonas aeruginosa (strain ATCC 15692 / PAO1 / 1C / PRS 101 / LMG12228)); assay: Antagonist activity at LasR in Pseudomonas aeruginosa PA14 assessed as decrease in pyocyanin level in cell-free supernatants after 12 hrs; in short: as §3
# [10] = biological target: T1, Transcriptional activator protein LasR (Pseudomonas aeruginosa (strain ATCC 15692 / PAO1 / 1C / PRS 101 / LMG12228)); assay: Antagonist activity at LasR in Pseudomonas aeruginosa PAO1 assessed as decrease in pyocyanin level in extracted and acidified cell-free supernatants after 12 hrs
# In short: (§4)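 Cell-free culture supernatants undergo a pyocyanin-selective extraction and acidification, then absorbance is read at 520 nm.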
# [11] = biological target: T1, Transcriptional activator protein LasR (Pseudomonas aeruginosa (strain ATCC 15692 / PAO1 / 1C / PRS 101 / LMG12228)); assay: Antagonist activity at LasR in Pseudomonas aeruginosa PA14 assessed as decrease in pyocyanin level in extracted and acidified cell-free supernatants after 12 hrs; in short: as §4
# [12] = system: Pseudomonas aeruginosa; assay: Effect on growth of Pseudomonas aeruginosa PAO1 at 12.5 to 25 uM; type: organism-based; conditions: in vivo
# In short: (§5)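 Growth of PAO1 and PA14 in the pyocyanin cultures is followed by cell density at A600.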
# [13] = system: Pseudomonas aeruginosa; assay: Effect on growth of Pseudomonas aeruginosa PA14 at 12.5 to 25 uM; in short: as §5
# [14] = biological target: T1, Transcriptional activator protein LasR (Pseudomonas aeruginosa (strain ATCC 15692 / PAO1 / 1C / PRS 101 / LMG12228)); assay: Antagonist activity at LasR in Pseudomonas aeruginosa PA14 assessed as inhibition of static biofilm formation after 48 hrs by crystal violet staining
# In short: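 Static PA14 cultures; 48 h biofilms quantified by crystal violet staining, absorbance at 550 nm.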
# [15] = biological target: T1, Transcriptional activator protein LasR (Pseudomonas aeruginosa (strain ATCC 15692 / PAO1 / 1C / PRS 101 / LMG12228)); assay: Antagonist activity at LasR in Pseudomonas aeruginosa PA14 assessed as inhibition of static biofilm thickness grown in rich media after 36 hrs by SYTO-9 nucleic acid staining-based confocal microscopic analysis
# In short: (§6)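 PA14 biofilms grown 36 h in Luria broth, stained with SYTO-9 and imaged by confocal fluorescence microscopy. Biomass and thickness are computed from the images. Images are taken in duplicate and imaging is repeated three times.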
# [16] = biological target: T1, Transcriptional activator protein LasR (Pseudomonas aeruginosa (strain ATCC 15692 / PAO1 / 1C / PRS 101 / LMG12228)); assay: Antagonist activity at LasR in Pseudomonas aeruginosa PA14 assessed as inhibition of overall static biofilm biomass grown in rich media after 36 hrs SYTO-9 nucleic acid staining-based confocal microscopic analysis; in short: as §6
# [17] = biological target: T1, Transcriptional activator protein LasR (Pseudomonas aeruginosa (strain ATCC 15692 / PAO1 / 1C / PRS 101 / LMG12228)); assay: Antagonist activity at LasR in Pseudomonas aeruginosa PA14 assessed as inhibition of static biofilm biomass grown in rich media at 12.5 to 25 uM after 36 hrs SYTO-9 nucleic acid staining-based confocal microscopic analysis
# [18] = biological target: T1, Transcriptional activator protein LasR (Pseudomonas aeruginosa (strain ATCC 15692 / PAO1 / 1C / PRS 101 / LMG12228)); assay: Antagonist activity at LasR in Pseudomonas aeruginosa PA14 assessed as inhibition of static biofilm thickness grown in rich media at 12.5 to 25 uM after 36 hrs SYTO-9 nucleic acid staining-based confocal microscopic analysis
# [19] = biological target: T1, Transcriptional activator protein LasR (Pseudomonas aeruginosa (strain ATCC 15692 / PAO1 / 1C / PRS 101 / LMG12228)); assay: Antagonist activity at LasR in Pseudomonas aeruginosa PA14 assessed as inhibition of overall static biofilm morphology grown in rich media at 12.5 to 25 uM after 36 hrs SYTO-9 nucleic acid staining-based confocal microscopic analysis
# [20] = biological target: T1, Transcriptional activator protein LasR (Pseudomonas aeruginosa (strain ATCC 15692 / PAO1 / 1C / PRS 101 / LMG12228)); assay: Non-competitive antagonist activity at Pseudomonas aeruginosa LasR expressed in Escherichia coli BL21 DE3 at 40 to 80 uM after 4 to 6 hrs by GFP reporter gene assay in presence of LasR agonist 3-oxo-C12HSL; in short: as §2
IC50 [1],inhibition [2],Structure (SMILES),further results
> 200 µM,26%,O=C(CCCN=C=S)Oc1c(Br)cc(Br)cc1CNC(=O)c1ccccc1[N+](=O)[O-],Activity [3]: Non-toxic
> 200 µM,55%,O=C(Cc1cc(Br)cc(Br)c1OCCCN=C=S)Nc1ccccc1[N+](=O)[O-],Activity [3]: Non-toxic
99.5 µM,79%,O=C(CCl)NCCC(=O)Oc1c(Br)cc(Br)cc1CC(=O)Nc1ccccc1[N+](=O)[O-],–
3.6 µM,98%,O=C(Cc1cc(Br)cc(Br)c1OC(=O)CCN1C(=O)C=CC1=O)Nc1ccccc1[N+](=O)[O-],inhibition [4]: Active
> 100 µM,–,O=C(Cc1cc(Br)cc(Br)c1OC(=O)CCN1C(=O)CCC1=O)Nc1ccccc1[N+](=O)[O-],EC50 [5]: 0.0036 µM
148 µM,69%,O=C(Cc1cc(Br)cc(Br)c1OC(=O)CCCN=C=S)Nc1ccccc1[N+](=O)[O-],Activity [3]: Non-toxic
–,–,O=C(Oc1c(Br)cc(Br)cc1CNC(=O)c1ccccc1[N+](=O)[O-])c1ccccc1Cl,EC50 [6]: 0.028 µM
73.8 µM,91%,O=C(CCl)NCC(=O)Oc1c(Br)cc(Br)cc1CC(=O)Nc1ccccc1[N+](=O)[O-],–
16.4 µM,–,O=C(Cc1ccc(Br)cc1)N[C@H]1CCOC1=O,–
51.9 µM,32%,O=C(CCN1C(=O)C=CC1=O)Oc1c(Br)cc(Br)cc1CNC(=O)c1ccccc1[N+](=O)[O-],–
1.5 µM,101%,O=C(CCCN1C(=O)C=CC1=O)Oc1c(Br)cc(Br)cc1CNC(=O)c1ccccc1[N+](=O)[O-],inhibition [7]: Dose-dependent effect; inhibition [8]: Active; inhibition [9]: Dose-dependent effect; inhibition [10]: Dose-dependent effect; inhibition [11]: Dose-dependent effect; Activity [12]: Non-toxic; Activity [13]: Non-toxic; inhibition [14]: Dose-dependent effect; inhibition [15]: Dose-dependent effect; inhibition [16]: Dose-dependent effect; inhibition [17]: Active; inhibition [18]: Active; inhibition [19]: Active
78.1 µM,30%,O=C(Cc1cc(Br)cc(Br)c1OC(=O)CCCN1C(=O)C=CC1=O)Nc1ccccc1[N+](=O)[O-],–
145 µM,61%,O=C(Cc1cc(Br)cc(Br)c1OCCCCN=C=S)Nc1ccccc1[N+](=O)[O-],Activity [3]: Non-toxic; inhibition [20]: Active
86.8 µM,56%,O=C(Cc1cc(Br)cc(Br)c1OC(=O)CN1C(=O)C=CC1=O)Nc1ccccc1[N+](=O)[O-],–
> 100 µM,–,O=C(CCCN1C(=O)CCC1=O)Oc1c(Br)cc(Br)cc1CNC(=O)c1ccccc1[N+](=O)[O-],EC50 [5]: 0.119 µM
